What was measured:
GR = GR nuclear translocation, confocal microscopy in A549 cells; format: cell-based, human; conditions: 10 μM, 2 h
[1] = system: NF-κB-dependent transcription (GR transrepression); format: cell-based; conditions: Homo sapiens, HeLa, read-out: IC50, NF-κB Luc transrepression
In short: (§1)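 HeLa cells grown 24 h in 5% CSS DMEM, then lipofected for 24 h with 71 ng GRα, 5 ng Renilla, and 24 ng reporter (NF-κB-Luc or 5×AP-1-Luc). Cells were stimulated with TNF-α 5 ng/mL (NF-κB) or PMA 1 ng/mL (AP-1) plus test compound. Lysates were read by dual firefly/Renilla luciferase.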

[2] = system: AP-1-dependent transcription (GR transrepression); format: cell-based; conditions: Homo sapiens, HeLa, read-out: IC50, AP-1 Luc transrepression
In short: as §1

RAW264.7 cells [3] = format: cell-based, mouse; conditions: 10 μM with 20 ng/mL LPS overnight
RAW264.7 cells [4] = test: Real-time quantitative PCR in LPS-stimulated RAW264.7 cells; format: cell-based, mouse; conditions: RAW264.7, 20 ng/mL LPS, 10 μM, 18 h
In short: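 Mouse RAW264.7 macrophages (1 × 10^6 per well) were cultured 24 h in 3% CSS DMEM. They were then co-treated with 20 ng/mL LPS and 10 μM test compound for 18 h. Total RNA was reverse-transcribed and target transcripts were measured by SYBR Green qPCR, with GAPDH normalisation and 2^−ΔΔCt relative quantitation.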

AR = format: cell-based, human; conditions: various concentrations, 72 h; 10 nM DHT = 100%
PR = PR selectivity, ARR3tk-luciferase reporter in PC3 cells transfected with hPR; format: cell-based, human; conditions: various concentrations, 16 h; 10 nM progesterone = 100%
In short: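 PR counter-screen in PC3 cells: 1 × 10^4 cells/well in 3% CSS DMEM for 24 h. Lipofection for 24 h with 50 ng hPR, 50 ng ARR3tk-luciferase, and 5 ng Renilla per well. Then 16 h exposure to 10 nM progesterone or test compound, and luciferase measurement.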

MR = MR selectivity, MMTV luciferase reporter in 293T cells transfected with pCMV-hMR; format: cell-based, human; conditions: various concentrations, 16 h; 10 nM aldosterone = 100%
In short: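 Human MR counter-screen. 293T cells were seeded at 1 × 10^4 cells/well in 3% CSS DMEM for 24 h. They were then lipofected for 24 h with 71 ng pCMV-hMR, 24 ng pGL4.36 MMTV-luc2P, and 5 ng Renilla. Next they were treated for 16 h with 10 nM aldosterone or test compound. Firefly luciferase read-out.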

CC(C)[C@H](NC(=O)C(C)(F)F)[C@H](Oc1ccc2c(cnn2-c2ccc(=O)n(C)c2)c1)c1ccccc1 [Azd9567]
GR nuclear translocation (GR): promoted the translocation of GR from the cytoplasm to the nucleus

C[C@@H]1C[C@H]2[C@@H]3CCC4=CC(=O)C=C[C@]4(C)[C@@]3(F)[C@@H](O)C[C@]2(C)[C@@]1(O)C(=O)CO [Dex, dexamethasone]
IC50 [1]: 14 ± 2.19 nM | IC50 [2]: 48.8 ± 7.1 nM | GR nuclear translocation (GR): promoted the translocation of GR from the cytoplasm to the nucleus | number of repressed genes (RNA-seq) (RAW264.7 cells [3]): 117 | SOCS3 mRNA regulation (Q-PCR) (RAW264.7 cells [4]): downregulated only by HT-15 but not Dex | off-target activation effect on AR (AR): strong activation effects | off-target activation effect on PR (PR): strong activation effects | off-target activation effect on MR (MR): strong activation effects

— publication PMC8809242 (Acta Pharmacologica Sinica, 2022)
